Each structure is given as a SMILES string. Converted amounts (≈) assume the structure as drawn. The source made the active and inactive calls. No cut-off for these calls is given here. Non-standard residues stand in square brackets, D forms with d. Residues, ends and D or L forms follow the SMILES beside them. *: point of attachment. Pro(4R-Me) = C[C@H]1CN[C@H](C(=O)O)C1; Oleoyl = CCCCCCCC/C=C\CCCCCCCC(=O)*; hSer = N[C@@H](CCO)C(=O)O; Alaol = C[C@@H](CO)N*

Experiment [1] deals with Aspergillus fumigatus. Description: Antifungal activity against Aspergillus fumigatus ATCC 46645 at 8 ug/ml after 24 hrs by resazurin test. Type of experiment: functional, organism-based. The method in brief:
(§1)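 Tested with and without sublethal caspofungin (0.015 μg/mL for A. fumigatus, 0.03 μg/mL for C. albicans) at 37 °C for 24 h. Resazurin 0.002% added 3–4 h before reading; fluorescence read at ex 570/em 615 nm. C. albicans was grown overnight in SDB, set to OD600 0.25 in RPMI-modified medium (pH 7.1) and diluted 1:10. Run in triplicate.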

Experiment [2] relates to Candida albicans. Description: Antifungal activity against Candida albicans MY1055 after 24 hrs by resazurin test in presence of caspofungin. Type of experiment: functional. Conditions: MY1055, 24 h. The method in brief: as §1
Background: Alamar Blue is a resazurin reagent that responds to reducing activity.

Experiment [3] concerns Aspergillus fumigatus. Nature of the experiment: Antifungal activity against Aspergillus fumigatus ATCC 46645 after 24 hrs by resazurin test in presence of caspofungin. Type of experiment: functional. To be noted: ATCC 46645, 24 h. Summed up:
as §1

The subject of experiment [4] is Candida albicans. Description: Potentiation of caspofungin-induced antifungal activity against Candida albicans MY1055 at 1 ug/ml after 24 hrs by checkerboard method. The format is functional, organism-based. Summed up: (§2)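 Checkerboard of double dilutions: caspofungin at final 0.24–0.00018 μg/mL (columns) crossed with test compound at final 8–0.015 μg/mL (rows) in the central 80 wells of one plate. Caspofungin dose–response curves gave IC50 values at each compound level.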

Experiment [5] relates to Aspergillus fumigatus. Description: Potentiation of caspofungin-induced antifungal activity against Aspergillus fumigatus ATCC 46645 at 2 ug/ml after 24 hrs by checkerboard method relative to control. Type of experiment: functional. The method in brief:
as §2

Experiment [6] has as its system Nakaseomyces glabratus. Nature of the experiment: Antifungal activity against Candida glabrata MY992 at 8 ug/ml after 24 hrs by resazurin test. The format is functional, organism-based.
The subject of experiment [7] is Candida albicans. Nature of the experiment: Antifungal activity against Candida albicans MY1055 at 8 ug/ml after 24 hrs by resazurin test. Type of experiment: functional, organism-based. Summed up: as §1
In the next experiment the test system is Pichia kudriavzevii. Description: Antifungal activity against Candida krusei ATCC 6258 after 24 hrs by 2-fold serial dilution method. Type of experiment: functional. To be noted: ATCC 6258, 24 h. The method in brief:
(§3)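 Cells were inoculated at 10^5 CFU/mL into 2-fold serial compound dilutions in growth medium and incubated at 37 °C. The MIC was recorded after 24 h as the lowest concentration inhibiting visible growth. Where given, the MIC80 is 80% inhibition, reported as prominent inhibition.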

For the next experiment, the system named is Clavispora lusitaniae. Description: Antifungal activity against Clavispora lusitaniae ATCC 34449 after 24 hrs by 2-fold serial dilution method. The format is functional. Conditions: ATCC 34449, 24 h. The method in brief: as §3
Experiment [8] deals with Candida albicans. Description: Antifungal activity against Candida albicans MY1055 after 24 hrs by 2-fold serial dilution method. Conditions: MY1055, 24 h. The format is functional. Summed up: as §3
The test system of another experiment is Candida tropicalis. Nature of the experiment: Antifungal activity against Candida tropicalis ATCC 750 after 24 hrs by 2-fold serial dilution method. The format is functional. Conditions: ATCC 750, 24 h. Summed up:
as §3

In experiment [9] the test system is Nakaseomyces glabratus. Description: Antifungal activity against Candida glabrata ATCC 90030 after 24 hrs by 2-fold serial dilution method. Type of experiment: functional. Conditions: ATCC 90030, 24 h. The method in brief: as §3
The test system of experiment [10] is Aspergillus fumigatus. Nature of the experiment: Antifungal activity against Aspergillus fumigatus MF5668 after 48 hrs by 2-fold serial dilution method. Conditions: MF5668, 48 h. The format is functional. Summed up:
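Broth microdilution MIC test: the inoculum was 10^5 CFU/mL, with a 2-fold serial dilution of compound in growth medium at 37 °C. The MIC was read after 48 h incubation as the lowest concentration inhibiting visible growth. Where given, the MIC80 is 80% inhibition, reported as prominent inhibition.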

In experiment [11] the test system is Candida albicans. Nature of the experiment: Antifungal activity against Candida albicans MY1055 after 24 hrs by 2-fold serial dilution method in presence of 50% mouse serum. To be noted: MY1055, 24 h. Type of experiment: functional.
The next experiment has as its system Candida parapsilosis. Description: Antifungal activity against Candida parapsilosis ATCC 22019 after 24 hrs by 2-fold serial dilution method. The format is functional. To be noted: ATCC 22019, 24 h. The method in brief: as §3
Experiment [12] has as its system Aspergillus fumigatus. Description: Antifungal activity against Aspergillus fumigatus ATCC 46645 assessed as growth inhibition after 24 hrs by checkerboard method. The format is functional, organism-based. To be noted: ATCC 46645, 24 h. Summed up:
as §2

Consider `CCCCCCCCCCCC(=O)N[C@@H](CCC(N)=O)C(=O)N[C@@H]1C(=O)NCCC(=O)N[C@H](Cc2c[nH]c3ccccc23)C(=O)N[C@@H](CO)C(=O)N[C@H](Cc2ccccc2)C(=O)O[C@@H]1C`, for which the result in the experiment on Aspergillus fumigatus [1], with Nakaseomyces glabratus [6] and with Candida albicans [7] was inactive. For the same compound, the minimum inhibitory concentration (MIC) (commonly the lowest concentration that inhibits growth of the organism) in the experiment with Candida albicans [2] was 2 µg/mL; with Aspergillus fumigatus [3] it was 4 µg/mL. In addition, the result in the experiment on Candida albicans [4] was Active. Also, the “fold change (FC)” value in the experiment with Aspergillus fumigatus [5] is recorded as 5.3.
For `CCCCCCCC/C=C\CCCCCCCC(=O)N[C@H](C(=O)N1C[C@H](C)C[C@H]1C(=O)N[C@H](C(=O)N[C@@H](CCOC(C)=O)C(=O)N[C@@H](C)C=O)C(C)C)[C@@H](C)O` (Oleoyl-T[Pro(4R-Me)]V[hSer](Ac)A-aldehyde), the MIC was 4 µg/mL (≈ 5.05 µM) in the experiment with Pichia kudriavzevii; 2 µg/mL (≈ 2.53 µM) against Clavispora lusitaniae; 2 µg/mL (≈ 2.53 µM) against Candida albicans [8]; 0.5 µg/mL (≈ 0.631 µM) in the experiment with Candida tropicalis; 2 µg/mL (≈ 2.53 µM) in the experiment on Nakaseomyces glabratus [9]; > 32 µg/mL against Aspergillus fumigatus [10]. The figures for the minimum inhibitory concentration (MIC) in the experiment with Candida albicans [11] and with Candida parapsilosis were > 32 µg/mL and 2 µg/mL (≈ 2.53 µM), respectively. Moreover, in the experiment on Aspergillus fumigatus [10], the MIC80 (commonly the lowest concentration that inhibits either 80% of growth or 80% of the strains tested, depending on the study) was 8 µg/mL (≈ 10.1 µM).
On to `CCCCCCCC/C=C\CCCCCCCC(=O)N[C@H](C(=O)N1C[C@H](C)C[C@H]1C(=O)N[C@H](C(=O)N[C@@H](CCO)C(=O)N[C@@H](C)CO)C(C)C)[C@@H](C)O` (Oleoyl-T[Pro(4R-Me)]V[hSer]-Alaol), for which the minimum inhibitory concentration (MIC) against Pichia kudriavzevii, against Clavispora lusitaniae, in the experiment with Candida albicans [8], against Candida tropicalis, against Nakaseomyces glabratus [9] and against Candida parapsilosis was > 32 µg/mL in each case.
Turning to `CCCCCCCC/C=C\CCCCCCCC(=O)N[C@H](C(=O)N1C[C@H](C)C[C@H]1C(=O)N[C@H](C(=O)N[C@@H](CCO)C(=O)N[C@@H](C)C=O)C(C)C)[C@@H](C)O` (Oleoyl-T[Pro(4R-Me)]V[hSer]A-aldehyde), the MIC was 2 µg/mL (≈ 2.67 µM) in the experiment with Pichia kudriavzevii; 2 µg/mL (≈ 2.67 µM) in the experiment with Clavispora lusitaniae; 2 µg/mL (≈ 2.67 µM) against Candida albicans [8]; 0.5 µg/mL (≈ 0.667 µM) in the experiment on Candida tropicalis; 2 µg/mL (≈ 2.67 µM) in the experiment on Nakaseomyces glabratus [9]; > 32 µg/mL with Aspergillus fumigatus [10]. Moreover, the MIC was > 32 µg/mL in the experiment on Candida albicans [11] and 2 µg/mL (≈ 2.67 µM) in the experiment on Candida parapsilosis. This compound yielded an MIC80 in the experiment with Aspergillus fumigatus [10] of 8 µg/mL (≈ 10.7 µM).
Turning to `CC[C@H](C)C[C@H](C)CCCCCCCCC(=O)N[C@H]1C[C@@H](O)[C@@H](NCCN)NC(=O)[C@@H]2[C@@H](O)CCN2C(=O)[C@H]([C@H](O)CCN)NC(=O)[C@H]([C@H](O)[C@@H](O)c2ccc(O)cc2)NC(=O)[C@@H]2C[C@@H](O)CN2C(=O)[C@H]([C@@H](C)O)NC1=O` [CASPOFUNGIN], the IC50 (commonly the concentration that inhibits the measured activity by half) in the experiment with Aspergillus fumigatus [12] came out at 33 nM.

For the origin of these results see ChEMBL document CHEMBL3576779, “Cyclic colisporifungin and linear cavinafungins, antifungal lipopeptides isolated from Colispora cavincola” (J Nat Prod, 2015).
